STK33 kinase inh: inhibitors of purified STK33 kinase, primary screen, biochemical, ADP-Glo luminescence, homogeneous, cell-free; inhibition, % at 10 µM; MBP phosphorylation; 320,000 compounds, 0.073% hits; AID 2661, 2010;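 active = inhibition at or above 25%, using the most active replicate where run in duplicate; inactive = inhibition below 25%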
Target sequence (Q9BYT3 whole entry, looked up): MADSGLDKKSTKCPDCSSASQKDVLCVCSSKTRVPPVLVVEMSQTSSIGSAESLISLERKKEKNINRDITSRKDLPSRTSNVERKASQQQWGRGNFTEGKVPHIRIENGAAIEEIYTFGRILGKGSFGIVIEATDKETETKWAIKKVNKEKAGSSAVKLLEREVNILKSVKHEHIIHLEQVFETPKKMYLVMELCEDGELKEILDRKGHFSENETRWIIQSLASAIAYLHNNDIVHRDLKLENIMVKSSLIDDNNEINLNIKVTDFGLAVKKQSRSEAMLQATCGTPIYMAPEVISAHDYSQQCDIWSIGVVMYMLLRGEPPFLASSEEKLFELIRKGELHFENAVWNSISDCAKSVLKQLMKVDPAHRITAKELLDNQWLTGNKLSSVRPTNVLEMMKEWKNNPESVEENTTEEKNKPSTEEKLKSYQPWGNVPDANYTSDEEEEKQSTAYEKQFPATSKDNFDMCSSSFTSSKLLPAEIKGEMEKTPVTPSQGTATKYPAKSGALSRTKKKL
Dyrk1A ADPGlo: rat Dyrk1A kinase inhibitors, primary screen, biochemical, single point, plate reader. ADP-Glo luminescence, NFATc1 peptide. inhibition, % at 12.5 µM. 310,000 compounds, 0.43% hits. AID 504441, 2011; in the data active = inhibition above about 50%;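 also: plate controls were vehicle with enzyme for no effect and no enzyme for full effect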
CDK5 inh: inhibitors of human CDK5/p35 kinase, primary screen, biochemical, single concentration; Cyclin-dependent kinase 5 (Homo sapiens) + Cyclin-dependent kinase 5 activator 1 (Homo …; Recombinant CDK5/p35, ADP-Glo luminescence, 60 min; inhibition, % at 10 µM; 330,000 compounds, 0.01% hits; AID 488839, 2010;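 active = highest replicate inhibition of at least 50% and at least 75% of replicates reaching 50%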;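 also: plate controls were DMSO neutral control for no effect and GW8510 at 10 µM for full effect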
GSK3B inh: human GSK3beta kinase inhibitors, primary screen, biochemical, cell-free homogeneous, HTS; Glycogen synthase kinase-3 beta (Homo sapiens), P49841; GST-GSK3beta kinase, ADP-Glo luminescence, 60 min; stronger effect = lower value; activity score (negative = inhibition), % at 10 µM; 300,000 compounds, 0.038% hits; AID 2097, 2009;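 active = more than half of replicate wells score below -50%, meaning over 50% inhibition versus plate controls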;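 also: 0% = median DMSO wells and -100% = median GW8510 positive control wells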
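test system = GST-tagged human GSK3beta kinase, cell-free | reagent = 25 µM ATP with peptide substrate | dosing = one dose of 10 µM per compound | schedule = 60 min reaction, RT | detection = luminescent ADP-Glo measurement of ADP formed | control set = DMSO neutral wells and GW8510 at 20 µM as positive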
GSK3A inh: blockers of GSK3A enzyme activity – biochemical, luminescence, cell-free homogeneous, HTS, primary screen; GSK-3 alpha kinase, ADP-Glo luminescence, 60 min; inhibition, % at 10 µM; AID 2650, 2010; 320,000 compounds, 0.1% hits;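 active = more than half of replicates show inhibition above 20%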;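 also: GST-tagged GSK-3 alpha with peptide substrate and 25 µM ATP; 0% = DMSO neutral wells and 100% = GW8510 positive control wells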
ADP-Glo artifact: ADP-Glo luciferase interference without Dyrk1A, dose response, artefact control for Dyrk1A inhibitor project, biochemical, luminescence, cherry-pick, set 02. ADP-Glo luciferase artifact assay, no Dyrk1A. shares compounds with Dyrk1A ADPGlo. AC50, µM (series often up to 12 µM), for inactives: top-dose activity change, negative = inhibition. 1,300 tested, under 10 active;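 active = fitted half-maximal dose AC50 no more than ten times the top valid tested dose, with luminescence dropping as dose rises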
Active calls of the source: *; . = no result shown. Shown is part of a subset that was picked to be rich in hits.

SMILES | STK33 kinase inh | Dyrk1A ADPGlo | CDK5 inh | GSK3B inh | GSK3A inh | ADP-Glo artifact
Cc1ccccc1Nc1cc(C)c2c(O)cccc2n1 | 2 | 60* | -1 | 0 | 7 | 10%
CC(=O)O[C@H](COc1c2ccoc2cc2oc(=O)ccc12)C(C)(C)O | 2 | 68* | 0 | . | -2 | 10%
Cc1ncc([N+](=O)[O-])n1CCOC(=O)c1ccc(Cl)cc1Cl | -1 | 3 | -1 | -1 | 0 | .
COc1cc(/C=C2\SC(=S)N(NC(=O)c3cccc(O)c3)C2=O)ccc1O | 0 | 61* | 3 | -9 | 2 | 5%
CCO/C(=C/c1sc2ccc(OC)cc2[n+]1CCCS(=O)(=O)[O-])CC | 1 | 57* | -5 | 0 | 4 | 9%
O=C(Nc1ccccc1)[C@@H]1CC=C[C@@H]2CCN(Cc3ccccc3)C(=O)[C@@H]21 | 1 | 1 | -3 | -2 | -2 | .
OCc1nnn(-c2ccccc2)c1CO | -1 | 0 | 0 | -2 | -4 | .
COc1ccc2c(c1)c(=O)oc1c(C)c(OCc3ccc(C(=O)O)cc3)ccc12 | 0 | 3 | 2 | -4 | 1 | .
COCCCn1c(SCC(=O)NC2CCCCC2)nnc1-c1ccncc1 | -1 | 51* | 0 | 0 | 8 | 8%
CCOC(=O)CSC1=NC(=O)/C(=C/c2ccc(Br)cc2)S1 | 0 | . | -1 | 6 | -3 | .
COc1ccc(OC)c(NC(=O)c2cccnc2Sc2ccccc2)c1 | 6 | -1 | 0 | 1 | 2 | .
C=C1C(=O)c2sccc2C(c2ccc(OC)c(OC)c2)C1COC(C)=O (stereo not drawn) | . | . | -1 | . | . | .
O=C(COc1ccccc1)Nc1cccc(-c2nn[nH]n2)c1 | 4 | 70* | 4 | -1 | 20 | 7%
Cc1nc(N)sc1-c1csc(Nc2ccccc2)n1 | 0 | 52* | 0 | -2 | 3 | 8%
CCn1cc(S(=O)(=O)NCc2ccc(OC)cc2)cn1 | -1 | . | -5 | 3 | 2 | .
Oc1[nH]c2ccc(Br)cc2c1N=NC(=S)N1CCOCC1 | 3 | 63* | 2 | -9 | 3 | 9%
Cc1cc([N+](=O)[O-])nn1Cc1ccccc1F | 0 | 51* | 0 | 2 | -3 | 12%
O=C(Cc1c(F)cccc1Cl)Nc1nc2ccccc2s1 | 5 | 51* | 2 | 0 | 0 | 6%
Cc1ccc(S(=O)(=O)N2CCN(C(=O)COC(=O)/C=C/c3ccc(OC(F)F)cc3)CC2)cc1 | . | 9 | 1 | . | . | .
O=C(Nc1cccc(-c2nn[nH]n2)c1)c1ccc(Cl)s1 | 1 | 76* | 1 | -12 | 9 | 10%
COc1cccc(C(=O)Nc2ccc(C(F)(F)F)n(C)c2=O)c1 | 2 | 7 | -4 | -3 | 0 | .
Cc1ccc(Nc2cc(C)c3c(O)cccc3n2)cc1C | 4 | 39 | 2 | -3 | -1 | .
CCCCN(C(=O)c1ccc(NC2CC2)c([N+](=O)[O-])c1)c1c(N)n(CCCC)c(=O)[nH]c1=O | . | 0 | 0 | . | . | .
COc1ccc(O)c(-c2cc(-c3cccs3)[nH]n2)c1 | 2 | 70* | 0 | 2 | 1 | 8%
O=C1CCCc2c1[nH]c1ccccc21 | 2 | 29 | 0 | -1 | 0 | .
SMILES | STK33 kinase inh | Dyrk1A ADPGlo | CDK5 inh | GSK3B inh | GSK3A inh | ADP-Glo artifact
CCOC(=O)C1=C(C)OC(N)=C(C#N)C1c1ccc(O)c(OC)c1 (stereo not drawn) | 0 | 51* | 1 | -4 | -1 | 11%
COc1cc(CCNc2ccc3nnc(-c4ccccc4)n3n2)cc(OC)c1OC | 2 | 3 | -1 | -3 | 14 | .
COc1ccc2c(c1)[nH]c1c(Cl)ncnc12 | . | 65* | 3 | -10 | . | 11%
Oc1ccc(-c2nc(-c3ccc(O)c(O)c3)cs2)cc1 | 19 | 72* | 29 | 4 | 31 | 7%
O=C1NC(=S)SC1=Cc1ccccc1Br | . | 47 | 1 | . | . | .
C[C@@H]1O[C@@H](OC[C@@H]2O[C@H](Oc3c(-c4ccc(O)cc4)oc4cc(O)cc(O)c4c3=O)[C@@H](O)[C@H](O)[C@H]2O)[C@H](O)[C@H](O)[C@H]1O | 3 | 72* | 0 | . | 15 | 7%
COc1cccc(NC(=O)CN(C)C(=O)c2ccc3c(c2)S(=O)(=O)N=C2CCCCCN23)c1 | 1 | 11 | -6 | 0 | -3 | .
O=C(c1ccc(Cl)c(S(=O)(=O)N2CCOCC2)c1)N(Cc1ccco1)Cc1cccs1 | . | -7 | 1 | . | . | .
CCOc1cc(-c2nc3ccccc3s2)ccc1O | 0 | 58* | 1 | 4 | -1 | 8%
Nc1nc(N)c2c(ccc3nccc32)[nH]1 | 1 | 55* | 3 | -2 | 0 | 8%
Cc1oc2ccc(O)c(CN3CCOCC3)c2c1C(=O)c1ccc(Cl)cc1 | -1 | 9 | 1 | 1 | 9 | .
CCN1C=CC(=C2C(=O)c3ccccc3C2=O)C=C1 | 28* | 57* | 7 | -5 | 3 | 3%
CC1(C)Nc2ccc(O)cc2-c2c1ssc2=S | 1 | 52* | 0 | -37 | 36 | 9%
CC1CN(C(=S)Nc2ccccc2)C(C)CN1C=O (stereo not drawn) | . | 4 | -1 | . | . | .
CC1OC(OCC2OC(Oc3c(-c4ccc(O)cc4)oc4cc(O)cc(O)c4c3=O)C(O)C(O)C2O)C(O)C(O)C1O (stereo not drawn) | 0 | 53* | 1 | -22 | 12 | 8%
CC(C)NC(=O)Nc1cccc2c1O[C@H](CN(C)C(=O)NC1CCCCC1)[C@@H](C)CN([C@H](C)CO)C2=O | -1 | 9 | 1 | . | -3 | .
NC(=O)N/N=C1\c2ccccc2-c2c(C(N)=O)cccc21 | 8 | 51* | 0 | 2 | 5 | 10%
O=C1c2c(O)ccc(O)c2C(=O)c2c(NCCNCCO)ccc(NCCNCCO)c21 | 66* | 52* | 1 | . | 62* | 3%
Cc1nc2c(ccc3nc(NC(=O)Cc4ccccc4)sc32)s1 | 15 | 68* | 1 | -7 | 5 | 6%
CC(=O)OC[C@H]1O[C@@H](Oc2cc(O)cc3oc(-c4ccc(O)cc4)cc(=O)c23)[C@H](O[C@@H]2O[C@@H](C)[C@H](O)[C@@H](O)[C@H]2O)[C@@H](O)[C@@H]1O | 6 | 8 | -4 | . | -1 | .
O=C(NCc1ccccc1)C1=C[C@H](c2ccccc2)C[C@H](OCc2ccc(CO)cc2)O1 | -2 | 52* | -3 | 0 | 6 | 12%
O=C1CC(C(=O)Nc2cc(Cl)ccc2Cl)n2ncnc2N1 (stereo not drawn) | . | -5 | 0 | -2 | -2 | .
O=C(c1ccc(Cl)c(Cl)c1)N1CCC(=O)N(C(COCc2cccc(C(F)(F)F)c2)Cc2ccccc2)CC1 (stereo not drawn) | 0 | 53* | 0 | 3 | -2 | 6%
CCC(C)N=Cc1c(Nc2ccccc2)nc2c(C)cccn2c1=O (stereo not drawn) | 1 | -5 | -1 | 0 | 0 | .
COc1cc(/C=C2\SC(=S)N(NC(=O)c3ccc(O)c(OC)c3)C2=O)ccc1O | 3 | 42 | 2 | 0 | 2 | .
